{
  "source": "ChEMBL document CHEMBL4818990",
  "about": "“Insight into the binding mode of HIF-2 agonists through molecular dynamic simulations and biological validation” (Eur J Med Chem, 2021)",
  "key": {"Homo sapiens": {"organism": "Homo sapiens", "assay": "Agonist activity at HIF-2 (unknown origin) expressed in bacterial expression system assessed as change in melting temperature at 10 uM measured by thermal shift assay", "details": "filed as agonist", "method_in_brief": "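HIF-2–ARNT protein complex (1.5M as printed) with 10 μM compound from DMSO stock, final DMSO 0.1%, in 20 mM Tris pH 8.0, 400 mM NaCl. Read on qPCR instrument with thermal-shift dye. Tm from derivative curve; ΔTm = compound Tm minus blank Tm. Four parallel replicates per compound.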"}, "786-0 [1]": {"tested_on": "786-0", "assay": "(§1) Agonist activity at HIF-2 in human 786-0-HRE-Luc cells assessed as increase in […] intensity measured after 24 hrs by luciferase reporter gene assay", "format": "cell-based", "details": "filed as agonist", "method_in_brief": "(§2)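 786-O cells stably transduced with lentiviral HRE-driven firefly luciferase (single clone), grown in RPMI-1640 + 10% FBS. Seeded, allowed to attach, then given compound in DMSO (2 and 20 μM, or a concentration series) for 24 h. Luminescence read with a firefly luciferase reagent; triplicate cultures, mean ± s.d.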"}, "786-0 [2]": {"tested_on": "786-0", "assay": "Agonist activity at HIF-2 in human 786-0-HRE-Luc cells at 2 uM measured after 24 hrs by luciferase reporter gene assay", "format": "cell-based", "details": "filed as agonist", "method_in_brief": "as §2"}, "786-0 [3]": {"tested_on": "786-0", "assay": "Agonist activity at HIF-2 in human 786-0-HRE-Luc cells assessed as increase in […] intensity at 2.2 uM measured after 24 hrs by luciferase reporter gene assay relative to control", "format": "cell-based", "details": "filed as agonist", "method_in_brief": "as §2"}, "786-0 [4]": {"tested_on": "786-0", "assay": "Cytotoxicity against human 786-0-HRE-Luc cells assessed as inhibition of cell proliferation at 1 uM measured after 24 hrs by CCK8 assay", "format": "cell-based", "details": "786-0, 24 h"}, "786-0 [5]": {"tested_on": "786-0", "assay": "Agonist activity at HIF-2 in human 786-0-HRE-Luc cells assessed as increase in […] intensity at 6.6 to 20 uM measured after 24 hrs by luciferase reporter gene assay", "format": "cell-based", "details": "dose 6.6-20 µM", "method_in_brief": "as §2"}, "[6]": {"assay": "as §1", "format": "cell-based", "details": "786-0, 24 h", "method_in_brief": "as §2"}, "786-0 [7]": {"tested_on": "786-0", "assay": "Agonist activity at HIF-2 in human 786-0-HRE-Luc cells assessed as increase in […] intensity at 20 uM measured after 24 hrs by luciferase reporter gene assay relative to control", "format": "cell-based", "details": "filed as agonist", "method_in_brief": "as §2"}, "786-0 [8]": {"tested_on": "786-0", "assay": "Cytotoxicity against human 786-0-HRE-Luc cells assessed as inhibition of cell proliferation at 20 uM measured after 24 hrs by CCK8 assay", "format": "cell-based", "details": "786-0, 24 h"}},
  "note": "pEC50: −log10 of the molar value. The source made the active and inactive calls. The rule behind the calls is not given here.",
  "data": [
    {"smiles": "O=S1(=O)N=C(Nc2cc(F)cc(F)c2)c2ccccc21", "values": [
      {"measurement": "ΔTm", "setting": "Homo sapiens", "result": 2.05, "unit": "°C"},
      {"measurement": "Activity", "setting": "786-0 [1]", "result": "Dose-Dependent Effect"}
    ]},
    {"smiles": "CN(C1=NS(=O)(=O)c2ccccc21)c1cc(C(F)(F)F)cc(C(F)(F)F)c1", "values": [
      {"measurement": "ΔTm", "setting": "Homo sapiens", "result": 0.27, "unit": "°C"}
    ]},
    {"smiles": "O=S1(=O)N=C(Nc2cc(C(F)(F)F)cc(C(F)(F)F)c2)c2ccccc21", "values": [
      {"measurement": "Activity", "setting": "786-0 [2]", "result": "Active"},
      {"measurement": "fold change (FC)", "setting": "786-0 [3]", "result": 1.41},
      {"measurement": "Activity", "setting": "786-0 [4]", "result": "Toxic"},
      {"measurement": "ΔTm", "setting": "Homo sapiens", "result": 2.23, "unit": "°C"},
      {"measurement": "Activity", "setting": "786-0 [5]", "result": "inactive"},
      {"measurement": "pEC50", "setting": "[6]", "result": 6.36}
    ]},
    {"smiles": "O=S1(=O)N=C(Nc2cc(Cl)cc(Cl)c2)c2ccccc21", "values": [
      {"measurement": "ΔTm", "setting": "Homo sapiens", "result": 2.08, "unit": "°C"},
      {"measurement": "Activity", "setting": "786-0 [1]", "result": "Dose-Dependent Effect"}
    ]},
    {"smiles": "Cc1cc(C)cc(NC2=NS(=O)(=O)c3ccccc32)c1", "values": [
      {"measurement": "ΔTm", "setting": "Homo sapiens", "result": 1.93, "unit": "°C"},
      {"measurement": "Activity", "setting": "786-0 [1]", "result": "Dose-Dependent Effect"}
    ]},
    {"smiles": "O=S1(=O)N=C(Oc2cc(C(F)(F)F)cc(C(F)(F)F)c2)c2ccccc21", "values": [
      {"measurement": "ΔTm", "setting": "Homo sapiens", "result": 0.06, "unit": "°C"}
    ]},
    {"smiles": "O=S1(=O)N=C(Nc2cc(Br)cc(Br)c2)c2ccccc21", "values": [
      {"measurement": "fold change (FC)", "setting": "786-0 [7]", "result": 1.63},
      {"measurement": "Activity", "setting": "786-0 [8]", "result": "Non-Toxic"},
      {"measurement": "ΔTm", "setting": "Homo sapiens", "result": 2.52, "unit": "°C"},
      {"measurement": "Activity", "setting": "786-0 [1]", "result": "Dose-Dependent Effect"},
      {"measurement": "pEC50", "setting": "[6]", "result": 5.77}
    ]},
    {"smiles": "O=C1N=C(Nc2cc(C(F)(F)F)cc(C(F)(F)F)c2)c2ccccc21", "values": [
      {"measurement": "ΔTm", "setting": "Homo sapiens", "result": 0.03, "unit": "°C"}
    ]},
    {"smiles": "O=S1(=O)N=C(Nc2ccccc2)c2ccccc21", "values": [
      {"measurement": "ΔTm", "setting": "Homo sapiens", "result": 2, "unit": "°C"},
      {"measurement": "Activity", "setting": "786-0 [1]", "result": "Dose-Dependent Effect"}
    ]},
    {"smiles": "COc1cc(NC2=NS(=O)(=O)c3ccccc32)cc(OC)c1", "values": [
      {"measurement": "ΔTm", "setting": "Homo sapiens", "result": 1.89, "unit": "°C"},
      {"measurement": "Activity", "setting": "786-0 [1]", "result": "Dose-Dependent Effect"}
    ]}
  ]
}
